Series [1] is filed under the species Felis catus. The series can be described thus: Positive inotropic activity in cat heart papillary muscle assessed as increase in contractile force up to 10 ug/mL measured for 5 to 30 mins in presence of beta-adrenergic inhibitor sotalol. Type of series: functional, tissue-based. The method in brief:
(§1)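 Cat right-ventricular papillary muscle in Krebs–Henseleit at 37 °C, electrically driven at 1/s. Force recorded 5–30 min after compound, in the presence of the β-blocker sotalol at 10 μg/mL. Scored as mg increase in contractile force.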

Series [2] in a line: Inhibition of calf heart Na+-K+ dependent ATPase preincubated for 30 mins measured after 10 to 20 mins. Details: species or system Bos taurus. As to conditions: read-out: I50. In outline:
(§2)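 Partially purified membrane ATPase from calf heart or guinea pig renal cortex. Inhibitor plus enzyme were preincubated 30 min at 10× final concentrations, then added to the otherwise complete assay system. Incubated at 37 °C under air, with aliquots taken at 10 and 20 min. Liberated phosphate measured by the Lowry–Lopez method. I50 came from log inhibitor vs percent inhibition lines, at least three points.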

Series [3] is described as follows: (§3) Positive inotropic activity in cat heart papillary muscle assessed as increase in contractile force at 0.63 ug/mL measured for 5 to 30 mins. Type of series: functional, Felis catus, Muscle tissue. In outline:
(§4)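 Right-ventricular papillary muscles from cat hearts in a 100-mL bath of Krebs–Henseleit solution at 37 °C, driven electrically with square waves of 4–10 ms, 6–10 V, 1/s. Equilibrated about 90 min until force fell to 25–30% of initial. Compound added, contractile force read at 5, 10, 20 and 30 min, then ouabain 0.5 μg/mL as a responsiveness check. Positive inotropy means a rise above 20%.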

The nature of series [4]: Inhibition of calf heart Na+-K+ dependent ATPase after 10 to 20 mins. Details: species or system Bos taurus. Conditions: read-out: I50. The method in brief:
(§5)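 Partially purified membrane ATPase from calf heart or guinea pig renal cortex. Reaction started by final addition of enzyme. Incubated at 37 °C under air, with aliquots taken at 10 and 20 min. Liberated phosphate measured by the Lowry–Lopez method. I50 came from log inhibitor vs percent inhibition lines, at least three points. This was done only where acute inhibition was >50% at 1 × 10⁻³ M.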

Series [5] is described as follows: Positive inotropic activity in cat heart papillary muscle assessed as concentration required to increase contractile force by 500 mg measured for 5 to 30 mins. Type of series: functional, Felis catus, Muscle tissue. In outline: (§6)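 Right-ventricular cat papillary muscles in Krebs–Henseleit at 37 °C, field-stimulated at 1/s (4–10 ms, 6–10 V). Muscles equilibrated about 90 min, until force fell to 25–30% of original. Compound added and force recorded at 5, 10, 20 and 30 min, followed by ouabain 0.5 μg/mL. Positives were retested on three more preparations at ≥3 concentrations. Scored as mg increase in contractile force.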

Series [6] in a line: Positive inotropic activity in cat heart papillary muscle assessed as increase in contractile force at 2.5 ug/mL measured for 5 to 30 mins. Type of series: functional, Felis catus, Muscle tissue. The method in brief:
as §6

The nature of series [7]: (§7) Positive inotropic activity in cat heart papillary muscle assessed as increase in contractile force at 10 ug/mL measured for 5 to 30 mins. Type of series: functional, Felis catus, Muscle tissue. The method in brief: as §6
The species named for series [8] is Felis catus. Briefly: Positive inotropic activity in heart papillary muscle isolated from reserpine-treated cat assessed as increase in contractile force at 10 ug/mL measured for 5 to 30 mins. Type of series: functional, tissue-based. Conditions: Muscle tissue. In outline: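 Cats pretreated with reserpine 0.5 mg/kg ip before papillary muscle isolation. Right-ventricular muscles kept in Krebs–Henseleit at 37 °C, stimulated at 1/s, and force recorded at 5–30 min after compound addition.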

Series [9] in a line: Dissociation constant, pKa of the compound. Type of series: physicochemical. In outline: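 pKa determined in water or in 30% EtOH–70% H2O, depending on compound.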
For series [10], the species on record is Felis catus. Described as §7. Type of series: functional. Conditions: Muscle tissue. In outline:
as §6

The species named for series [11] is Felis catus. The description is as §3. Type of series: functional. Conditions: Muscle tissue. The method in brief: as §4
For series [12], the species on record is Felis catus. Briefly: Positive inotropic activity in cat heart papillary muscle assessed as increase in contractile force at 10 ug/mL measured for 5 to 30 mins in presence of beta-adrenergic inhibitor sotalol. Type of series: functional, tissue-based. In outline:
as §1

Series [13] in a line: Inhibition of guinea pig kidney Na+-K+ dependent ATPase preincubated for 30 mins measured after 10 to 20 mins. Conditions: read-out: I50. Details: species or system Cavia porcellus. In outline: as §2
Series [14] can be described thus: Inhibition of guinea pig kidney Na+-K+ dependent ATPase after 10 to 20 mins. The arrangement: species or system Cavia porcellus. As to conditions: read-out: I50. The method in brief:
as §5

A short description of series [15]: Positive inotropic activity in cat heart papillary muscle assessed as increase in contractile force at 0.156 ug/mL measured for 5 to 30 mins. Type of series: functional, Felis catus, Muscle tissue. In outline:
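Right-ventricular cat papillary muscles in Krebs–Henseleit solution at 37 °C, paced at 1/s (4–10 ms, 6–10 V square waves). Equilibrated about 90 min; compound added once force had fallen to 25–30% of original (1.5–2 h). Force recorded 5, 10, 20 and 30 min after addition, then ouabain 0.5 μg/mL added. Increase over 20% scored positive. Actives retested on three further preparations at ≥3 concentrations.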

Each structure is given as a SMILES string. Calls of active or inactive are those of the source. The calls are words filed in the database; no cut-off is given here.

For `CC(=O)OC(CNC(=N)C(Cl)(Cl)Cl)COc1ccccc1.Cl` (centres undefined), the outcome in the series filed under Felis catus [1] and in the series listed under Felis catus [8] was Active. Further, the IC50 in [2] is 70 µM; in series [4], 170 µM. Besides, the Activity in series [3] was less than 200 mg; in series [5], 4.96 µg/mL; in series [6], 201 mg; in [7], greater than 600 mg.
Molecule `COc1ccc(CNC(=N)C(Cl)(Cl)Br)cc1` gave a pKa in [9] of 6.15.
`N=C(Nc1ccccc1)C(Cl)(Cl)Cl`: the result in the series listed under Felis catus [10] was inactive.
With `O=C(NCCO)C(Cl)(Cl)Cl`, the result in the series filed under Felis catus [1] was Active. Moreover, the result in the series filed under Felis catus [10] was inactive.
For the molecule `N=C(NCCO)C(Cl)(Cl)Cl`, in the series listed under Felis catus [1], the result was Active. The result in the series filed under Felis catus [11] was inactive. Further, the Activity in series [5] is 5.5 µg/mL; in series [6], less than 200 mg; in series [7] it was greater than 600 mg.
In the case of `C=CCNC(=N)C(Cl)(Cl)Cl.Cl`, the result in the series filed under Felis catus [11] and in the series listed under Felis catus [12] was inactive. Further, the Activity is 2.78 µg/mL in [5], 201 mg in series [6] and greater than 600 mg in series [7]. For the same molecule, the outcome in the series filed under Felis catus [8] was Active.
`COc1ccc(CNC(=N)C(Cl)(Cl)Cl)cc1.Cl`: the IC50 came to 100 µM in [13], 800 µM in series [14], 5 µM in series [2] and 20 µM in series [4]. For the same molecule, the outcome in the series listed under Felis catus [1] and in the series filed under Felis catus [8] was Active. Also, the pKa in series [9] came to 6. For the same molecule, the Activity in series [3] is less than 200 mg; in series [5] it was 4.99 µg/mL; in series [6] it was 201 mg; in series [7] it was greater than 600 mg.
For `CCCNC(=N)C(Cl)(Cl)Cl.Cl`, the result in the series filed under Felis catus [1] was Active. Further, the Activity in [15] is less than 200 mg; in series [5], 2.22 µg/mL; in series [6], 201 mg; in series [7], greater than 600 mg.
`N=C(NCCc1ccccc1)C(Cl)(Cl)Cl`: the result in the series listed under Felis catus [10] was inactive.
Regarding `Cl.N=C(NCCc1ccc(O)c(O)c1)C(Cl)(Cl)Cl`, the outcome in the series filed under Felis catus [11] and in the series filed under Felis catus [12] was inactive. For the same molecule, the Activity in [5] is greater than 10 µg/mL; in series [6], less than 200 mg; in series [7] it was 201 mg.
`Cl.N=C(N)C(Cl)(Cl)Cl`: the result in the series filed under Felis catus [1] and in the series listed under Felis catus [8] was Active. Besides, the Activity in series [3] was less than 200 mg; in series [5], 2.68 µg/mL; in [6], 201 mg; in series [7], greater than 600 mg.
With `COc1ccc(CNC(=N)C(F)(Cl)Cl)cc1`, the IC50 in [13] was found to be 2 µM; in [14], 15 µM; in [2], 2 µM; in series [4] it was 20 µM. The molecule also displayed a pKa in [9] of 6.18.
With `C[C@@H](NC(=N)C(Cl)(Cl)Cl)c1ccccc1`, the outcome in the series listed under Felis catus [10] was inactive.
Consider `C=CCN/C(=N\C)C(Cl)(Cl)Cl.Cl`, for which, in the series listed under Felis catus [1], the outcome was Active. The outcome in the series listed under Felis catus [11] was inactive. Besides, the Activity in series [5] is 3.89 µg/mL; in [6], 201 mg; in [7], greater than 600 mg.
Take `C/N=C(\N(C)C)C(Cl)(Cl)Cl`: the result in the series listed under Felis catus [12] was inactive.
On to `C=CCN(CC=C)C(=N)C(Cl)(Cl)Cl`, for which the outcome in the series listed under Felis catus [10] was inactive.
As for `ClC(Cl)(Cl)C1=NCCCN1`, the Activity in series [15] was less than 200 mg; in series [5], 2.77 µg/mL; in [6], 201 mg; in [7], greater than 600 mg. In addition, in the series filed under Felis catus [12], the result was inactive.

The term pKa denotes the negative logarithm of the acid dissociation constant. A lower pKa goes with a group that gives up its proton readily.

These data come from ChEMBL document CHEMBL3244020, “Trichloroacetamidines, a new class of positive inotropic agents” (J Med Chem, 1978).
